Measurements as given in ChEMBL document CHEMBL3784946, “Antiviral Merosesquiterpenoids Produced by the Antarctic Fungus Aspergillus ochraceopetaliformis SCSIO 05702” (J Nat Prod, 2016).
Values after ≈ are worked out from the molar mass of the structure shown. Active and inactive are the calls of the source. The rule behind the calls is not given here.

How the values were obtained:
U-937 = test: (§1) Cytotoxicity against human U937 cells assessed as reduction in cell viability after 72 hrs by CCK8 assay; type: functional, cell-based
Method in brief: (§2)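 Cells grown in RPMI or DMEM with 10% FBS and 1% penicillin/streptomycin at 37 °C under 5% CO2. Seeded at 400–800 cells/well and exposed to graded compound concentrations or solvent control for 72 h. Viability read by CCK-8 absorbance at 450 nm, and IC50 derived from dose–response curves.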

[1] = test system: Mycobacterium tuberculosis; test: Antitubercular activity against Mycobacterium tuberculosis H37Ra assessed as growth inhibition at 100 ug/ml after 7 days by Alamar blue assay; type: functional, organism-based
Method in brief: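 M. tuberculosis H37Ra exposed 7 days to material at 100 μg/mL (from 10 mg/mL DMSO stock; 1% v/v DMSO). Growth measured by Alamar Blue fluorescence, with inhibition expressed relative to bacteria-only controls.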

HT-29 = test: Cytotoxicity against human HT-29 cells assessed as reduction in cell viability after 72 hrs by CCK8 assay; type: functional, cell-based; method in brief: as §2
[2] = Selectivity index, ratio of CC50 for MDCK cells to IC50 for Influenza A virus H1N1 infected in MDCK cells; type: functional
Method in brief: (§3)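 SI calculated as CC50 divided by IC50, both from the CPE-inhibition assay on MDCK cells. The underlying values are means of three independent experiments.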

A549 = test: Cytotoxicity against human A549 cells assessed as reduction in cell viability after 72 hrs by CCK8 assay; type: functional, cell-based; method in brief: as §2
[3] = Cytotoxicity against MDCK cells after 48 hrs by crystal violet staining-based microplate reader analysis; type: cell-based, Canis lupus familiaris; conditions: dog
Method in brief: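 CC50 taken from the CPE-inhibition assay format on MDCK cells, with crystal violet read-out. Values are means ± SD of three independent experiments.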

Staphylococcus aureus [4] = test: Antibacterial activity against Staphylococcus aureus assessed as growth inhibition at 0.01 to 100 ug/ml after 24 hrs by agar dilution method; type: functional, organism-based
Method in brief: (§4)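 Bacteria grown on LB agar plates at 37 °C. Samples were dissolved in DMSO and serially diluted 2-fold from 100 to 0.01 μg/mL. 5 μL of each dilution was loaded onto a 5 mm paper disk placed on the plate. After 24 h, inhibition zone diameters (mm) were recorded. MIC was the lowest concentration with no visible growth. Ciprofloxacin lactate served as positive control.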

Escherichia coli = test: Antibacterial activity against Escherichia coli assessed as growth inhibition at 0.01 to 100 ug/ml after 24 hrs by agar dilution method; type: functional, organism-based; method in brief: as §4
Influenza A virus H3N2 = test: Antiviral activity against Influenza A virus H3N2 infected in MDCK cells assessed as inhibition of virus-induced cytopathic effect after 48 hrs by crystal violet staining-based microplate reader analysis; type: functional, organism-based
Method in brief: (§5)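 Confluent MDCK monolayers infected with influenza virus for 1 h at 37 °C. Virus was removed, and cells were kept in RPMI 1640 with 4 μg/mL trypsin plus graded compound concentrations for 48 h at 37 °C. Cells were then fixed in 4% formaldehyde and stained with 0.1% crystal violet, with absorbance read at 570 nm. IC50 is the concentration giving 50% […] at 48 h. Values are means of three independent experiments.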

HeLa = test: Cytotoxicity against human HeLa cells assessed as reduction in cell viability after 72 hrs by CCK8 assay; type: functional, cell-based; method in brief: as §2
Influenza A virus = test: Antiviral activity against Influenza A virus H1N1 infected in MDCK cells assessed as inhibition of virus-induced cytopathic effect after 48 hrs by crystal violet staining-based microplate reader analysis; type: functional, organism-based; method in brief: as §5
[5] = Selectivity index, ratio of CC50 for MDCK cells to IC50 for Influenza A virus H3N2 infected in MDCK cells; type: functional; method in brief: as §3
HL-60 = test: Cytotoxicity against human HL60 cells assessed as reduction in cell viability after 72 hrs by CCK8 assay; type: functional, cell-based; method in brief: as §2
[6] = as §1; type: functional, cell-based; conditions: U-937, 72 h; method in brief: as §2
Staphylococcus aureus [7] = test: Antibacterial activity against Staphylococcus aureus after 24 hrs by agar dilution method; type: functional
[8] = test system: Mycobacterium tuberculosis; test: Antitubercular activity against Mycobacterium tuberculosis H37Ra after 7 days by Alamar blue assay; type: functional; conditions: 168 h
Method in brief: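 M. tuberculosis H37Ra exposed 7 days to 2-fold dilution series from 100 μg/mL downward (10 mg/mL DMSO stock; 1% v/v DMSO at top). Growth measured by Alamar Blue fluorescence.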

Row | SMILES | Activity (U-937) | growth inhibition (GI) [1] | Activity (HT-29) | Ratio CC50/IC50 [2] | Activity (A549) | CC50 at 48 h [3] [nM] | growth inhibition (GI) (Staphylococcus aureus [4]) | growth inhibition (GI) (Escherichia coli) | IC50 (Influenza A virus H3N2) [nM] | Activity (HeLa) | IC50 (Influenza A virus) [nM] | Ratio CC50/IC50 [5] | Activity (HL-60) | IC50 [6] [nM] | IC50 (HT-29; HT-29, 72 h) [nM] | MIC (Staphylococcus aureus [7]) [µg/mL] | MIC90 [8] [µM]
1 | CC[C@H]1O[C@@H]2O[C@H](/C=C/C=C/C=C/c3oc(=O)cc(OC)c3C)[C@H](O)[C@]2(C)[C@@]1(C)O | inactive | inactive | inactive | 0.44 | inactive | 240 | inactive | inactive | 840 | inactive | 540 | 0.29 | inactive | – | – | – | –
2 | CO[C@H]1c2c(c(C)c(C)oc2=O)O[C@@]2(C)[C@H]1[C@@H](C)[C@]1(O)CC(=O)C(C)(C)C(=O)[C@@]1(O)[C@H]2O | inactive | inactive | inactive | – | inactive | 20900 | inactive | inactive | 12200 | inactive | > 20000 | 1.71 | inactive | – | – | – | –
3 | CC(=O)O[C@H]1C(=O)[C@@]2(C)[C@H]([C@H](OC(=O)c3ccccc3)[C@]3(O)C[C@H](OC(=O)[C@H](O)[C@@H](NC(=O)c4ccccc4)c4ccccc4)C(C)=C1C3(C)C)[C@]1(OC(C)=O)CO[C@@H]1C[C@@H]2O [PACLITAXEL] | – | – | – | – | – | – | – | – | – | – | – | – | – | 1.66 | 3.04 | – | –
4 | CC[C@H]1O[C@@H]2O[C@@H]3[C@H](O)[C@@H](/C=C/C=C/c4oc(=O)cc(OC)c4C)O[C@@H]3[C@]2(C)[C@@]1(C)O | inactive | inactive | inactive | – | inactive | – | inactive | inactive | – | inactive | – | – | inactive | – | – | – | –
5 | CC(O)C(=O)O.O=C(O)c1cn(C2CC2)c2cc(N3CCNCC3)c(F)cc2c1=O [CIPROFLOXACIN LACTATE] | – | – | – | – | – | – | – | – | – | – | – | – | – | – | – | 1.25 | –
6 | CCOC(=O)C1=C[C@@H](OC(CC)CC)[C@H](NC(C)=O)[C@@H](N)C1 [OSELTAMIVIR] | – | – | – | – | – | – | – | – | 18.5 | – | 16.9 | – | – | – | – | – | –
7 | Cc1oc(=O)c2c(c1C)O[C@@]1(C)C(=C2)[C@@H](C)[C@]2(O)CC(=O)C(C)(C)C(=O)[C@@]2(O)[C@H]1O | inactive | inactive | inactive | – | inactive | – | inactive | inactive | – | inactive | – | – | inactive | – | – | – | –
8 | Cc1oc(=O)c2c(c1C)O[C@@]1(C)[C@@H]([C@@H](C)[C@]3(O)CC(=O)C(C)(C)C(=O)[C@@]3(O)[C@H]1O)[C@H]2O | inactive | inactive | inactive | – | inactive | – | inactive | inactive | – | inactive | – | – | inactive | – | – | – | –
9 | Cc1oc(=O)c2c(c1C)O[C@]1(C)[C@H](O)C[C@@]3(O)C(C)(C)C(=O)CC[C@]3(C)[C@H]1C2 | inactive | inactive | inactive | – | inactive | – | inactive | inactive | – | inactive | – | – | inactive | – | – | – | –
10 | CC[C@H]1O[C@@H]2O[C@H](/C=C/C=C\C=C\c3oc(=O)cc(OC)c3C)[C@H](O)[C@]2(C)[C@@]1(C)O | inactive | inactive | inactive | 2.35 | inactive | 540 | inactive | inactive | 660 | inactive | 230 | 0.81 | inactive | – | – | – | –
11 | NNC(=O)c1ccncc1 [ISONIAZID] | – | – | – | – | – | – | – | – | – | – | – | – | – | – | – | – | 2.04 (≈ 0.28 µg/mL)
12 | Cc1oc(=O)c2c(c1C)O[C@@]1(C)[C@H](C2)[C@@H](C)[C@]2(O)CC(=O)C(C)(C)C(=O)[C@@]2(O)[C@H]1O | inactive | inactive | inactive | – | inactive | – | inactive | inactive | – | inactive | – | – | inactive | – | – | – | –
